Measured values from paper PMC4958353 (Drug Design, Development and Therapy, 2016).
Values after ≈ are worked out from the molar mass of the structure shown.

What was measured:
in vitro = details: human
M. tuberculosis H37Rv = assay: microplate Alamar Blue assay, in vitro anti-TB activity; type: cell-based; details: Mycobacterium tuberculosis
[1] = compared with compound 10b (90.5%); cited from earlier work
human serum albumin = human serum albumin (Homo sapiens, UniProt P02768); assay: protein binding by reverse-phase HPLC on human serum albumin column; type: in vitro ADME
[2] = human liver microsomal stability; type: in vitro ADME; details: HLM incubation
Method in brief: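 Test compound incubated with human liver microsomes. The percentage of parent compound remaining was read at 15 min, 30 min, 1 h and 2 h of incubation.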

[3] = pKa by reverse-phase HPLC; type: physicochemical

Chain of human serum albumin (P02768 25-609): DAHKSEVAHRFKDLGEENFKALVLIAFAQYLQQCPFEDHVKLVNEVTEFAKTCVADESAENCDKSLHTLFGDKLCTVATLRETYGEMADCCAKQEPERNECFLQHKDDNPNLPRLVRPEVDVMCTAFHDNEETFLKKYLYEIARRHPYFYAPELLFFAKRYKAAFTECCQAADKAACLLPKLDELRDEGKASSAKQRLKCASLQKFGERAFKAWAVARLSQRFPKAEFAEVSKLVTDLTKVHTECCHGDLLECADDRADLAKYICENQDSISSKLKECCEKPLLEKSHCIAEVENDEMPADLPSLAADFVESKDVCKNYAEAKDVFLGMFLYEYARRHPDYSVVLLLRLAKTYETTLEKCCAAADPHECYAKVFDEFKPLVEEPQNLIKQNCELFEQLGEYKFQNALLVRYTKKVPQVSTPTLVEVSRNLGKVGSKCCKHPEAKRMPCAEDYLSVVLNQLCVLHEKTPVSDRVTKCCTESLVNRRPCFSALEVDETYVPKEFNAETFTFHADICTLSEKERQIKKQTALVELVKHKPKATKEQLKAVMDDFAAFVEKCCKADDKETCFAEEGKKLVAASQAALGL

NC(=O)C(CC(=O)c1ccc(Oc2ccccc2)c(O)c1)c1ccccc1 (centres unmarked) [Compound 10a, 4-(3-Hydroxy-4-phenoxyphenyl)-4-oxo-2-phenylbutanamide]
CC50 (in vitro): > 300 µg/mL | MIC (M. tuberculosis H37Rv): 20 µg/mL (≈ 55.3 µM)

NC(=O)C(CC(=O)c1cccc(Oc2ccccc2)c1)c1ccccc1 (centres unmarked) [Compound 5a, 4-Oxo-4-(3-phenoxyphenyl)-2-phenylbutanamide]
CC50 (in vitro): > 300 µg/mL | MIC (M. tuberculosis H37Rv): > 100 µg/mL

Cc1ccc(C(CC(=O)c2cccc(Oc3ccccc3)c2)C(N)=O)cc1 (centres unmarked) [Compound 5b, 4-Oxo-4-(3-phenoxyphenyl)-2-p-tolylbutanamide]
CC50 (in vitro): > 300 µg/mL | MIC (M. tuberculosis H37Rv): > 100 µg/mL

Oc1cc(Cl)ccc1Oc1ccc(Cl)cc1Cl [Triclosan, reference compound]
CC50 (in vitro): > 300 µg/mL | plasma protein binding [1]: even higher than compound 10b | MIC (M. tuberculosis H37Rv): 12.5 µg/mL (≈ 43.2 µM)

COc1ccc(C(CC(=O)c2ccc(Oc3ccccc3)c(O)c2)C(N)=O)cc1 (centres unmarked) [Compound 10c, 4-(3-Hydroxy-4-phenoxyphenyl)-2-(4-methoxyphenyl)-4-oxobutanamide]
CC50 (in vitro): 261 µg/mL (≈ 666 µM) | MIC (M. tuberculosis H37Rv): 25 µg/mL (≈ 63.9 µM)

Cc1ccc(C(CC(=O)c2ccc(Oc3ccccc3)c(O)c2)C(N)=O)cc1 (centres unmarked) [Compound 10b, 4-(3-Hydroxy-4-phenoxyphenyl)-4-oxo-2-p-tolylbutanamide]
fraction unbound (human serum albumin): 0.095 | CC50 (in vitro): > 300 µg/mL | Percentage remaining ([2]; 15 minutes): 70.18% | Percentage remaining ([2]; 30 minutes): 57.49% | Percentage remaining ([2]; 1 hour): 50.68% | Percentage remaining ([2]; 2 hours): 40.35% | MIC (M. tuberculosis H37Rv): 12.5 µg/mL (≈ 33.3 µM) | pKa [3]: 7.59

NNC(=O)c1ccncc1 [Isoniazid, reference compound]
MIC (M. tuberculosis H37Rv): 0.125 µg/mL (≈ 0.911 µM)
